Tests used:
[1] = Binding affinity to hairpin double stranded DNA AT base pair in sodium cacodylate buffer at pH 6.8 assessed as triplex-forming ability measuring melting temperature after by UV melting experiment
Procedure, shortened: (§1)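 TFO and hairpin dsDNA target, each strand at 1.89 μM final, in 10 mM sodium cacodylate (pH 6.8) with 100 mM KCl and 50 mM MgCl₂. Annealed in boiling water, then cooled slowly to 5 °C. Melting was followed at 260 nm from 5 to 90 °C at 0.5 °C/min. Tm was taken by the two-point average method, mean of three independent runs.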

[2] = Binding affinity to hairpin double stranded DNA GC base pair in sodium cacodylate buffer at pH 6.8 assessed as triplex-forming ability measuring melting temperature after by UV melting experiment; procedure, shortened: as §1
[3] = Binding affinity to hairpin double stranded DNA CG base pair in sodium cacodylate buffer at pH 6.8 assessed as triplex-forming ability measuring melting temperature after by UV melting experiment; procedure, shortened: as §1
[4] = Binding affinity to hairpin double stranded DNA TA base pair in sodium cacodylate buffer at pH 6.8 assessed as triplex-forming ability measuring melting temperature after by UV melting experiment; procedure, shortened: as §1

Tm [1] [°C]	Tm [2] [°C]	Tm [3] [°C]	Tm [4] [°C]	SMILES
20	21	24	21	Cc1cn([C@H]2C[C@H](O[PH](OCCC#N)(OC[C@H]3O[C@@H](n4cc(C)c(=O)[nH]c4=O)C[C@@H]3O[PH](OCCC#N)(OC[C@H]3O[C@@H](n4cc(C)c(=O)[nH]c4=O)C[C@@H]3O[PH](OCCC#N)(OC[C@H]3O[C@@H](n4cc(C)c(=O)[nH]c4=O)C[C@@H]3O[PH](OCCC#N)(OC[C@H]3O[C@@H](n4cc(C)c(=O)[nH]c4=O)C[C@@H]3O[PH](OCCC#N)(OC(C)[C@H]3O[C@@H](n4ccc(N)nc4=O)C[C@@H]3O[PH](OCCC#N)(OC[C@H]3O[C@@H](n4cc(C)c(=O)[nH]c4=O)C[C@@H]3O[PH](OCCC#N)(OC[C@H]3O[C@@H](OCc4cn(-c5cccc(O)c5)nn4)C[C@@H]3OP(=O)(O)OC[C@H]3O[C@@H](n4cc(C)c(=O)[nH]c4=O)C[C@@H]3O[PH](OCCC#N)(OC(C)[C@H]3O[C@@H](n4ccc(N)nc4=O)C[C@@H]3O[PH](OCCC#N)(OC[C@H]3O[C@@H](n4cc(C)c(=O)[nH]c4=O)C[C@@H]3O[PH](OCCC#N)(OC(C)[C@H]3O[C@@H](n4ccc(N)nc4=O)C[C@@H]3O[PH](OCCC#N)(OC[C@H]3O[C@@H](n4cc(C)c(=O)[nH]c4=O)C[C@@H]3O[PH](OCCC#N)(OC(C)[C@H]3O[C@@H](n4ccc(N)nc4=O)C[C@@H]3O[PH](OCCC#N)(OC[C@H]3O[C@@H](n4cc(C)c(=O)[nH]c4=O)C[C@@H]3O)N(C(C)C)C(C)C)N(C(C)C)C(C)C)N(C(C)C)C(C)C)N(C(C)C)C(C)C)N(C(C)C)C(C)C)N(C(C)C)C(C)C)N(C(C)C)C(C)C)N(C(C)C)C(C)C)N(C(C)C)C(C)C)N(C(C)C)C(C)C)N(C(C)C)C(C)C)N(C(C)C)C(C)C)N(C(C)C)C(C)C)[C@@H](CO)O2)c(=O)[nH]c1=O (stereo not given in full)
20	20	23	20	CC1=CN([C@H]2C[C@H](O[PH](OCCC#N)(OC(C)[C@H]3O[C@@H](n4ccc(N)nc4=O)C[C@@H]3O[PH](OCCC#N)(OC[C@H]3O[C@@H](n4cc(C)c(=O)[nH]c4=O)C[C@@H]3O[PH](OCCC#N)(OC[C@H]3O[C@@H](OCc4cn(-c5ccccc5O)nn4)C[C@@H]3OP(=O)(O)OC[C@H]3O[C@@H](n4cc(C)c(=O)[nH]c4=O)C[C@@H]3O[PH](OCCC#N)(OC(C)[C@H]3O[C@@H](n4ccc(N)nc4=O)C[C@@H]3O[PH](OCCC#N)(OC[C@H]3O[C@@H](n4cc(C)c(=O)[nH]c4=O)C[C@@H]3O[PH](OCCC#N)(OC(C)[C@H]3O[C@@H](n4ccc(N)nc4=O)C[C@@H]3O[PH](OCCC#N)(OC[C@H]3O[C@@H](n4cc(C)c(=O)[nH]c4=O)C[C@@H]3O[PH](OCCC#N)(OC(C)[C@H]3O[C@@H](n4ccc(N)nc4=O)C[C@@H]3O[PH](OCCC#N)(OC[C@H]3O[C@@H](n4cc(C)c(=O)[nH]c4=O)C[C@@H]3O)N(C(C)C)C(C)C)N(C(C)C)C(C)C)N(C(C)C)C(C)C)N(C(C)C)C(C)C)N(C(C)C)C(C)C)N(C(C)C)C(C)C)N(C(C)C)C(C)C)N(C(C)C)C(C)C)N(C(C)C)C(C)C)[C@@H](CO[PH](OCCC#N)(O[C@H]3C[C@H](n4cc(C)c(=O)[nH]c4=O)O[C@@H]3CO[PH](OCCC#N)(O[C@H]3C[C@H](n4cc(C)c(=O)[nH]c4=O)O[C@@H]3CO[PH](OCCC#N)(O[C@H]3C[C@H](n4cc(C)c(=O)[nH]c4=O)O[C@@H]3CO[PH](OCCC#N)(O[C@H]3C[C@H](n4cc(C)c(=O)[nH]c4=O)O[C@@H]3CO)N(C(C)C)C(C)C)N(C(C)C)C(C)C)N(C(C)C)C(C)C)N(C(C)C)C(C)C)O2)C(O)NC1=O (stereo not given in full)
22	22	25	25	Cc1cn([C@H]2C[C@H](O[PH](OCCC#N)(OC[C@H]3O[C@@H](n4cc(C)c(=O)[nH]c4=O)C[C@@H]3O[PH](OCCC#N)(OC[C@H]3O[C@@H](n4cc(C)c(=O)[nH]c4=O)C[C@@H]3O[PH](OCCC#N)(OC[C@H]3O[C@@H](n4cc(C)c(=O)[nH]c4=O)C[C@@H]3O[PH](OCCC#N)(OC[C@H]3O[C@@H](n4cc(C)c(=O)[nH]c4=O)C[C@@H]3O[PH](OCCC#N)(OC(C)[C@H]3O[C@@H](n4ccc(N)nc4=O)C[C@@H]3O[PH](OCCC#N)(OC[C@H]3O[C@@H](n4cc(C)c(=O)[nH]c4=O)C[C@@H]3O[PH](OCCC#N)(OC[C@H]3O[C@@H](CCc4cn(-c5cccc(C(N)=O)c5)nn4)C[C@@H]3OP(=O)(O)OC[C@H]3O[C@@H](n4cc(C)c(=O)[nH]c4=O)C[C@@H]3O[PH](OCCC#N)(OC(C)[C@H]3O[C@@H](n4ccc(N)nc4=O)C[C@@H]3O[PH](OCCC#N)(OC[C@H]3O[C@@H](n4cc(C)c(=O)[nH]c4=O)C[C@@H]3O[PH](OCCC#N)(OC(C)[C@H]3O[C@@H](n4ccc(N)nc4=O)C[C@@H]3O[PH](OCCC#N)(OC[C@H]3O[C@@H](n4cc(C)c(=O)[nH]c4=O)C[C@@H]3O[PH](OCCC#N)(OC(C)[C@H]3O[C@@H](n4ccc(N)nc4=O)C[C@@H]3O[PH](OCCC#N)(OC[C@H]3O[C@@H](n4cc(C)c(=O)[nH]c4=O)C[C@@H]3O)N(C(C)C)C(C)C)N(C(C)C)C(C)C)N(C(C)C)C(C)C)N(C(C)C)C(C)C)N(C(C)C)C(C)C)N(C(C)C)C(C)C)N(C(C)C)C(C)C)N(C(C)C)C(C)C)N(C(C)C)C(C)C)N(C(C)C)C(C)C)N(C(C)C)C(C)C)N(C(C)C)C(C)C)N(C(C)C)C(C)C)[C@@H](CO)O2)c(=O)[nH]c1=O (stereo not given in full)
19	20	23	19	Cc1cn([C@H]2C[C@H](O[PH](OCCC#N)(OC[C@H]3O[C@@H](n4cc(C)c(=O)[nH]c4=O)C[C@@H]3O[PH](OCCC#N)(OC[C@H]3O[C@@H](n4cc(C)c(=O)[nH]c4=O)C[C@@H]3O[PH](OCCC#N)(OC[C@H]3O[C@@H](n4cc(C)c(=O)[nH]c4=O)C[C@@H]3O[PH](OCCC#N)(OC[C@H]3O[C@@H](n4cc(C)c(=O)[nH]c4=O)C[C@@H]3O[PH](OCCC#N)(OC(C)[C@H]3O[C@@H](N4C=CC(N)=N[C@@H]4O)C[C@@H]3O[PH](OCCC#N)(OC[C@H]3O[C@@H](n4cc(C)c(=O)[nH]c4=O)C[C@@H]3O[PH](OCCC#N)(OC[C@H]3O[C@@H](OCc4cn(-c5cccc(C(N)=O)c5)nn4)C[C@@H]3OP(=O)(O)OC[C@H]3O[C@@H](n4cc(C)c(=O)[nH]c4=O)C[C@@H]3O[PH](OCCC#N)(OC(C)[C@H]3O[C@@H](n4ccc(N)nc4=O)C[C@@H]3O[PH](OCCC#N)(OC[C@H]3O[C@@H](n4cc(C)c(=O)[nH]c4=O)C[C@@H]3O[PH](OCCC#N)(OC(C)[C@H]3O[C@@H](n4ccc(N)nc4=O)C[C@@H]3O[PH](OCCC#N)(OC[C@H]3O[C@@H](n4cc(C)c(=O)[nH]c4=O)C[C@@H]3O[PH](OCCC#N)(OC(C)[C@H]3O[C@@H](n4ccc(N)nc4=O)C[C@@H]3O[PH](OCCC#N)(OC[C@H]3O[C@@H](n4cc(C)c(=O)[nH]c4=O)C[C@@H]3O)N(C(C)C)C(C)C)N(C(C)C)C(C)C)N(C(C)C)C(C)C)N(C(C)C)C(C)C)N(C(C)C)C(C)C)N(C(C)C)C(C)C)N(C(C)C)C(C)C)N(C(C)C)C(C)C)N(C(C)C)C(C)C)N(C(C)C)C(C)C)N(C(C)C)C(C)C)N(C(C)C)C(C)C)N(C(C)C)C(C)C)[C@@H](CO)O2)c(=O)[nH]c1=O (stereo not given in full)
20	19	22	18	Cc1cn([C@H]2C[C@H](O[PH](OCCC#N)(OC[C@H]3O[C@@H](n4cc(C)c(=O)[nH]c4=O)C[C@@H]3O[PH](OCCC#N)(OC[C@H]3O[C@@H](n4cc(C)c(=O)[nH]c4=O)C[C@@H]3O[PH](OCCC#N)(OC[C@H]3O[C@@H](n4cc(C)c(=O)[nH]c4=O)C[C@@H]3O[PH](OCCC#N)(OC[C@H]3O[C@@H](n4cc(C)c(=O)[nH]c4=O)C[C@@H]3O[PH](OCCC#N)(OC(C)[C@H]3O[C@@H](n4ccc(N)nc4=O)C[C@@H]3O[PH](OCCC#N)(OC[C@H]3O[C@@H](n4cc(C)c(=O)[nH]c4=O)C[C@@H]3O[PH](OCCC#N)(OC[C@H]3O[C@@H](CCc4cn(-c5ccccc5O)nn4)C[C@@H]3OP(=O)(O)OC[C@H]3O[C@@H](n4cc(C)c(=O)[nH]c4=O)C[C@@H]3O[PH](OCCC#N)(OC(C)[C@H]3O[C@@H](n4ccc(N)nc4=O)C[C@@H]3O[PH](OCCC#N)(OC[C@H]3O[C@@H](n4cc(C)c(=O)[nH]c4=O)C[C@@H]3O[PH](OCCC#N)(OC(C)[C@H]3O[C@@H](n4ccc(N)nc4=O)C[C@@H]3O[PH](OCCC#N)(OC[C@H]3O[C@@H](n4cc(C)c(=O)[nH]c4=O)C[C@@H]3O[PH](OCCC#N)(OC(C)[C@H]3O[C@@H](n4ccc(N)nc4=O)C[C@@H]3O[PH](OCCC#N)(OC[C@H]3O[C@@H](n4cc(C)c(=O)[nH]c4=O)C[C@@H]3O)N(C(C)C)C(C)C)N(C(C)C)C(C)C)N(C(C)C)C(C)C)N(C(C)C)C(C)C)N(C(C)C)C(C)C)N(C(C)C)C(C)C)N(C(C)C)C(C)C)N(C(C)C)C(C)C)N(C(C)C)C(C)C)N(C(C)C)C(C)C)N(C(C)C)C(C)C)N(C(C)C)C(C)C)N(C(C)C)C(C)C)[C@@H](CO)O2)c(=O)[nH]c1=O (stereo not given in full)

From ChEMBL document CHEMBL2413013, “Triplex-forming ability of oligonucleotides containing 1-aryl-1,2,3-triazole nucleobases linked via a two atom-length spacer” (Bioorg Med Chem, 2013)
